ChEMBL document CHEMBL3870351, “Synthesis of 2-methyl-1,4-naphthoquinones with higher gamma-glutamyl carboxylase activity than MK-4 both in vitro and in vivo” (Bioorg Med Chem Lett, 2017)
The source made the active and inactive calls. The rule behind the calls is not given here.

Assays:
[1] = Cytotoxicity against human MG63 cells assessed as decrease in cell viability up to 500 nM by MTT assay; format: toxicity, cell-based; conditions: mg-63
In short: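 MG63 cells; cell viability measured with compounds at concentrations up to 500 nM.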

[2] = molecular target: T1, Vitamin K-dependent gamma-carboxylase (Homo sapiens) (UniProt P38435); experiment: Activation of gamma-glutamyl carboxylase in human MG63 cells assessed as increase in carboxylated osteocalcin level at 50 nM after 72 hrs by enzyme immuno assay; format: cell-based; conditions: MG-63
T1 sequence (whole entry): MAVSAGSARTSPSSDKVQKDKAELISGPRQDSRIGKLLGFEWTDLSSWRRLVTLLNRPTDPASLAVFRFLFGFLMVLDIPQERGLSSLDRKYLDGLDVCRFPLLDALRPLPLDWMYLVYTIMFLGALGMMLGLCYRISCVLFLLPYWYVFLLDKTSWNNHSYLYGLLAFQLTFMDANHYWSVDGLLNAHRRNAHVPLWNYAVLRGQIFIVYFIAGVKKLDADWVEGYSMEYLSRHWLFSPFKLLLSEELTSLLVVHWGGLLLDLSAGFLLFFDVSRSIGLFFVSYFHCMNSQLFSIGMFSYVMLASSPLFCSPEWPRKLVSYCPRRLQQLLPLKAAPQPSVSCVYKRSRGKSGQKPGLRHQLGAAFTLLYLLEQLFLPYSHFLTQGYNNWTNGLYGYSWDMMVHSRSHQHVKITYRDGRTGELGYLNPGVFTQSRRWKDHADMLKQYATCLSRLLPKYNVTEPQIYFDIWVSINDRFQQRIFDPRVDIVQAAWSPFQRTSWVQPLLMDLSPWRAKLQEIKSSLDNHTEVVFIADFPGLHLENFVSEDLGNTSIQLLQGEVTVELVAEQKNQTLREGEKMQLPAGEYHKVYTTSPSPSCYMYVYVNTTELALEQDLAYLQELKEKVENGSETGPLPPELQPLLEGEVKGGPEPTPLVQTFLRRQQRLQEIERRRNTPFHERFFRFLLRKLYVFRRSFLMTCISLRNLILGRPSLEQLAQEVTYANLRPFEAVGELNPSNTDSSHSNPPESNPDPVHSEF
In short: (§1)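 Human osteosarcoma MG63 cells; uncarboxylated (ucOC) and carboxylated (cOC) osteocalcin measured in culture media/supernatants; untreated controls received no vitamin K or analogue; run in triplicate.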

[3] = molecular target: T1, Vitamin K-dependent gamma-carboxylase (Homo sapiens); experiment: Activation of gamma-glutamyl carboxylase in human MG63 cells assessed as reduction in un-carboxylated osteocalcin level at 50 nM after 72 hrs by enzyme immuno assay; format: cell-based; conditions: MG-63; in short: as §1
Rattus norvegicus [4] = species: Rattus norvegicus; experiment: Restoration of prothrombin activity in vitamin-K deficient diet fed Wistar-Kyoto rat assessed as plasma prothrombin level at 5 ug/g of food for 2 days by one-stage PT-based clotting assay (reference value: 60%); format: functional
Rattus norvegicus [5] = species: Rattus norvegicus; experiment: Restoration of prothrombin activity in vitamin-K deficient diet fed Wistar-Kyoto rat assessed as plasma prothrombin level at 5 ug/g of food for 5 days by one-stage PT-based clotting assay (reference value: 60%); format: functional
Rattus norvegicus [6] = species: Rattus norvegicus; experiment: Toxicity in vitamin-K deficient diet fed Wistar-Kyoto rat assessed as change in body weight at 0.5 ug/g of food for 5 days; format: organism-based; conditions: in vivo, po, 120 h
Rattus norvegicus [7] = species: Rattus norvegicus; experiment: Toxicity in vitamin-K deficient diet fed Wistar-Kyoto rat assessed as change in body weight at 5 ug/g of food for 2 to 5 days; format: organism-based; conditions: in vivo, po

Row | Compound | Activity [2] | Activity [3] | Activity [1] | further results
1 | COc1c(C)c(Br)c(OC)c2ccccc12 |  |  | Non-Toxic | 
2 | CC(C)=CCC/C(C)=C/CC/C(C)=C/CC/C(C)=C/CC1=C(C)C(=O)c2ccccc2C1=O | Active | Active |  | 
3 | CC1=C(Br)C(=O)c2ccccc2C1=O |  |  | Non-Toxic | 
4 | CC1=CC(=O)c2ccccc2C1=O [MENADIONE] |  |  | Non-Toxic | 
5 | COc1c(C)c(CC(=O)O)c(OC)c2ccccc12 | Active | Active | Non-Toxic | 
6 | CCOC(=O)Cc1c(C)c(OC)c2ccccc2c1OC |  |  | Non-Toxic | 

Now from value to compound, other results behind:

Row | Activity [2] | Activity [3] | Compound | Activity [1] | further results
7 | Active | Active | CCCCCCCCCCCCCCCCNC(=O)CC1=C(C)C(=O)c2ccccc2C1=O | Non-Toxic | 
8 | Active | Active | CCOC(=O)CC1=C(C)C(=O)c2ccccc2C1=O | Non-Toxic | 
9 | Active | Active | CC1=C(CC(=O)O)C(=O)c2ccccc2C1=O | Non-Toxic | 
10 | Active | Active | CCCCCCCCCCCCCCNC(=O)CC1=C(C)C(=O)c2ccccc2C1=O | Non-Toxic | Activity (Rattus norvegicus [4]): 107%; Activity (Rattus norvegicus [5]): 106%; Activity (Rattus norvegicus [6]): Non-Toxic; Activity (Rattus norvegicus [7]): Non-Toxic
11 |  | Active | CCCCCCCCCCCCCCCCCNC(=O)CC1=C(C)C(=O)c2ccccc2C1=O | Non-Toxic | 
12 |  | Active | CCCCCCCCCCCCCCCCCCNC(=O)CC1=C(C)C(=O)c2ccccc2C1=O | Non-Toxic | 
